According to ChEMBL document CHEMBL4513216, “Probing the Open Global Health Chemical Diversity Library for Multistage-Active Starting Points for Next-Generation Antimalarials” (ACS Infect Dis, 2020):

Assay: Toxicity liver stage against HepG2, at 10uM
Format: cell-based
Parameters: test concentration 10 uM, cell line HepG2-A16-CD81EGFP
Details: human, HepG2-A16-CD81EGFP cells; read-out: INHIBITION
In short: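 Uninfected HepG2-A16-CD81EGFP cells, 3 × 10^3 per well, 1536-well, plated on prespotted compound at 10 μM final, parasite-free screening media added to match infected plates; puromycin 10 μM positive, DMSO 0.5% negative; run in parallel with 48 h PbLuc assay at 37 °C, 5% CO2; viability by CellTiter-Glo luminescence, normalized to controls.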

| Compound | cytotoxicity at 10 µM [%] |
| --- | --- |
| Cc1nn(C(C)C)c(C)c1NC(=O)Nc1cccnc1N1CCCC1 | -5.79 |
| CCS(=O)(=O)N1CC(=O)N(CCCc2ccccc2)CC(O)C1 (stereo not given) | -5.64 |
| CCCC1CN(CCOC)C(=O)c2cccnc2O1 (stereo not given) | 5.42 |
| Cc1occc(=O)c1OCc1noc(C(=O)NCC(C)C)n1 | 6.43 |
| CC(C)CCNC(=O)c1ccc(-n2cnc3ccccc3c2=O)cc1 | -6.17 |
| COc1ccc(NC(=O)Cn2c(=O)nc(N)c3cc(C)sc32)cc1 | 2.31 |
| Cc1ccc(C(=O)Nc2nnc(CC(C)C)s2)c(-n2cnnn2)c1C | -147 |
| COc1cccc(CNC(=O)CC2CSc3nc(C)c(C)c(=O)n32)c1 (stereo not given) | -4.31 |
| CC(=O)c1c(C)nn(CC(=O)Nc2ccc(F)cc2)c1C | -72 |
| CC(C)OC(=O)CN1N=C(C(=O)N2CCCC2)S(=O)(=O)c2ccccc21 | -2.93 |
| O=C(NCc1nc2ccccc2[nH]1)c1cnn2c1OCCC2 | 0.0962 |
| COCC(=O)Nc1cnc(N2CCOCC2)nc1 | -10.7 |
| CC(NC(=O)C1CN(c2ncnc3c2nnn3C)C1)c1ccccc1 (stereo not given) | 2.8 |
| O=C(N1CCOCC1)N1CCc2ncnc(NC3CC3)c2CC1 | -20.9 |
| Cc1cccc(CN2C[C@@H]3CN(C(=O)c4ccsc4)C[C@@H]3C2=O)c1 | -18.8 |
| Cc1nn(Cn2ccc(C(=O)N3CCCCCC3)n2)c(C)c1Cl | 0.781 |
| Cc1nn(C)cc1-c1cc(C(F)F)nc(NC2CCCCC2)n1 | 1.84 |
| O=C1CC(c2cccnc2)c2c(sc3c2CCCC3)N1 (stereo not given) | 8.75 |
| O=C(c1cnc(O)c(Cl)c1)N1CCCC(c2nccs2)C1 (stereo not given) | 3.63 |
| Nc1nc(N)c2c(n1)OC1(CCN(C(=O)CC3CCCCN3)CC1)C2 (stereo not given) | -0.24 |
| CC(=O)N1CCCC1c1cc(Nc2nnc(C)s2)nc(C)n1 (stereo not given) | -18.2 |
| O=S1(=O)NC(C2CCN(Cc3ccccn3)CC2)Nc2ccccc21 (stereo not given) | -33.6 |

| Compound | cytotoxicity at 10 µM [%] |
| --- | --- |
| Cc1cc(C(F)(F)F)c2c(C3CCCN(C(=O)C4CC4)C3)noc2n1 (stereo not given) | -25.1 |
| O=S(=O)(c1cc(F)ccc1N1CC(n2cccn2)C1)C(F)(F)F | 11.3 |
| CCN(CC)C1CCN(C(=O)NCc2cccc(-n3cccn3)c2)C1 (stereo not given) | 5.79 |
| CC(Cc1ccc(Cl)cc1)N(C)C(=O)NCCS(C)(=O)=O (stereo not given) | 0.606 |
| COc1ccc(CN(C)Cc2c(C)noc2C)c(Br)c1OC | -0.2 |
| COCCS(=O)(=O)Cc1nnnn1-c1ccccc1 | -9.4 |
| COCCCSc1ccc(NCc2cscn2)cc1 | 6.43 |
| Cc1ccc(C)c(Oc2ccc(CNC(=O)C3CCS(=O)(=O)C3)cn2)c1 (stereo not given) | -3.98 |
| O=C(Nc1cccc(C(F)(F)F)c1)C1CC(=O)N(Cc2ccccn2)C1 (stereo not given) | -0.505 |
| CC(C)CCC(=O)N1CCCC1c1nnc2n1CCCCC2 (stereo not given) | -8.88 |
| CN(Cc1ccsc1)C(=O)Nc1cccc(N2CCOC2=O)c1 | -12.9 |
| FC(F)c1nnc2ccc(N3CCC4(CCCCC4)C3)nn12 | 1.47 |
| Cc1cc(-n2cncn2)ccc1C(=O)N(C)CC(F)(F)C(F)(F)F | -10.3 |
| CCCNC(=O)CCc1ccnc2ccccc12 | 5.25 |
| Cc1nc(C)n(CC2CCCN2c2ncnc3c2CCC3)n1 (stereo not given) | 8.03 |
| O=C(CN1CCOc2ccc(Cl)cc21)NCCCn1cccn1 | -0.174 |
| Cc1noc(C)c1CN(C)C(=O)C1(N)CCCCC1 | 6.67 |
| CC(C)OCCN1CCC(Nc2ccc(C#N)cc2F)CC1 | -4.94 |
| Cn1cc(C(=O)NC2CCCC2)c(-c2cccnc2)n1 | 10.3 |
| O=C1C(N2CCN(c3ccccc3Cl)CC2)CCN1C1CCOCC1 (stereo not given) | -0.455 |
| CN(C)C(=O)Cn1ccc2cc(NC(=O)N3CCSCC3)ccc21 | 5.25 |
| Cn1cc(C2NC3(CCCC3)C(=O)N2CC2CC2)c(=O)n(C)c1=O (stereo not given) | 6.93 |

| Compound | cytotoxicity at 10 µM [%] |
| --- | --- |
| CCCN1CCC(NC(=O)NCCc2nc(CC)c(C)s2)CC1 | -19 |
| Cc1cc(S(=O)(=O)N2CCCc3ccc(F)cc32)sc1C(=O)O | 18.1 |
| Cn1ccnc1SCc1nc(C(C)(C)NC(=O)OC(C)(C)C)no1 | -0.679 |
| Cn1cnc(S(=O)(=O)N2CCCC2)c1Cl | 15.1 |
| CCNS(=O)(=O)c1ccc(C)c(C(=O)N(C)Cc2ccco2)c1 | 0.685 |
| CN(Cc1ccccc1Br)C(=O)Cn1nc(-c2ccc(F)cc2)oc1=O | 9.46 |
| Cc1nn(C(C)C)c(C)c1NC(=O)c1ccncc1 | -17.3 |
| CCn1ccnc1CN1CCN(Cc2ccccn2)CC1C (stereo not given) | 14.3 |
| CS(=O)(=O)NCc1cn2c(n1)CN(C(=O)c1ccc[nH]1)CC2 | 5.69 |
| O=C(c1cn2cc(Cl)cnc2n1)N1CCOCC(O)(CN2CCCC2)C1 (stereo not given) | -8.42 |
| CN(Cc1n[nH]c2c1CCC2)c1nc(C2CCCC2)nc2c1CNC2 | -3.86 |
| CCc1nc2c(N3CCC4(CC3)CC(=O)N(CC)C4)ncnc2o1 | -3.2 |
| Cc1nnc(NCCn2nc(C)c(Cl)c2C)o1 | 1.91 |
| Cc1nccc(N2CCC(=O)N(CC3CC3)C(C(C)C)C2)n1 (stereo not given) | -0.232 |
| O=C1CCCCN1CCCC(=O)N1CCC2(CC1)[C@H](O)C[C@@H]2O | 1.12 |
| CC(C)c1ncc(CN2C[C@@H](CN3CCCCC3)[C@@H](CO)C2)cn1 | -10.2 |
| O=C(NCCO)c1coc(CN2CCN(c3ccccc3F)CC2)n1 | -11.2 |
| CN(C)c1nc2c(c(N(C)Cc3n[nH]c4c3CCCCC4)n1)CCNC2 | 2.95 |
| c1cc(-c2cnccn2)cc(-c2ccn(CCCN3CCCCC3)n2)c1 | -2.15 |
| Cc1cnccc1NCCn1ccnc1C1CCCCC1 | -4.2 |
| Cc1ccccc1N1CCCN(C(=O)CCc2ccncc2)CC1 | -9.88 |
| O=C1NCCCc2[nH]c(C3CCCN(C(=O)C4CC4)C3)nc21 (stereo not given) | 3.55 |

| Compound | cytotoxicity at 10 µM [%] |
| --- | --- |
| Cc1nc[nH]c1CNCc1cccnc1N(C)C1CCCCC1 | 5.32 |
| Fc1ccccc1CN1CCCN(c2ncnc3[nH]ccc23)CC1 | -5.86 |
| O=C(NC1CCNCC1)C1(N2CCCCC2)Cc2ccccc2C1 | -5.47 |
| Cc1ccc(C)c(NC(=O)N2CCC3(CC2)NC(=O)CC3C(=O)O)c1 (stereo not given) | 4.9 |
| Cc1ccccc1OCCC(=O)N1CCc2nc(C)n(C)c(=O)c2CC1 | -0.852 |
| COCCCC1(CO)CCCN(Cc2cccc(C#N)c2)C1 (stereo not given) | 4.16 |
| COc1ccc(C(C(=O)O)N(C)Cc2c(C)nn(C)c2C)c(C)c1 (stereo not given) | 7.47 |
| CC(O)CN1CC2(CCC1=O)CCN(C(=O)c1cnn(C)c1)CC2 (stereo not given) | 3.74 |
| CCOCC(=O)N1CCC(C2CCN(Cc3ccc(Cl)cc3)C2)CC1 (stereo not given) | -9.15 |
| Cc1nnc(CN2CCCC(CCc3ccccc3C(F)(F)F)C2)o1 (stereo not given) | 3.67 |
| CCCc1nnc(N2CCCC(c3nnc(Cn4ccnc4)n3C)C2)s1 (stereo not given) | -0.391 |
| CCc1ccc(C2CC(=O)Nc3n[nH]cc32)o1 (stereo not given) | 0.0773 |
| CC(C)N1CCCC(C(=O)N2CCc3c(nc(CC4CC4)[nH]c3=O)C2)C1 (stereo not given) | -7.41 |
| CCS(=O)(=O)N1CCC(c2nnc(CN3CCCCC3)n2C)CC1 | -6.03 |
| CC(=O)NCC(=O)N1CCC(C2CCN(Cc3ccc(Cl)cc3)C2)CC1 (stereo not given) | -9.12 |
| CCc1cc(O)nc(C2CCCN2C(=O)c2cc(C)no2)n1 (stereo not given) | 2.69 |
| NC(=O)c1cc(C2CCCN(CCOc3ccc(F)cc3)C2)n[nH]1 (stereo not given) | -7.92 |
| CCCc1noc(CN2CCCCC2Cn2cncn2)n1 (stereo not given) | 4.84 |
| Cc1nn(C)c(N2CCOCC2)c1CNCc1cscn1 | -8.07 |
| COCc1ccc(C(=O)N2CCCN(Cc3cscn3)CC2)cc1 | -3.07 |
| CC(=O)N(Cc1noc(C)n1)C1CCN(Cc2ccc(C#N)cc2)C1 (stereo not given) | -3.66 |
| CNc1cc2c(nn1)CCN(C(=O)c1ccc3c(c1)CCC3)C2 | 3.15 |

| Compound | cytotoxicity at 10 µM [%] |
| --- | --- |
| CCc1csc(C2CCCN(C(=O)c3c[nH]c(C)n3)C2)n1 (stereo not given) | -9.03 |
| Cn1cc(CCC(=O)N2CCN(Cc3ccncc3)CC2)cn1 | -6.64 |
| CCc1nc(C2CCCN(C(=O)c3cccc4cn[nH]c34)C2)no1 (stereo not given) | -3.73 |
| O=C(COc1ccc2c(c1)CCC2)NS(=O)(=O)c1cncc(Br)c1 | -5.82 |
| CCOc1ccccc1OC1CCN(C(=O)c2nc(=O)[nH][nH]2)CC1 | -9.75 |
| CCn1ccnc1CN1CCN(CCOc2ccccc2OC)CC1 | -8.83 |
| COC(=O)c1ccc(N2CCN(C(=O)c3ccncc3)C(C)C2)cc1 (stereo not given) | -6.38 |
| CN(CCCc1ccccc1)Cc1nc2c(cnn2C)c(=O)[nH]1 | -9.56 |
| Cc1nn(C)c(N(C)C)c1CNC(C)c1cccc(OC(C)C)c1 (stereo not given) | -7.76 |
| CN1CCC/C1=N\S(=O)(=O)c1ccc(NC(=O)CCc2cccs2)cc1 | -8.55 |
| O=C(NCCc1ccn(-c2ccccc2)n1)N1CCC1 | -0.361 |
| Cc1cc(CN2CCOC(CN(C)c3cccnn3)C2)no1 (stereo not given) | 8.23 |
| Cc1nc(CC(=O)N2CCC(c3nn(C)c4ncccc34)CC2)cs1 | -18.9 |
| O=C(NC1CC1)[C@@H]1CCO[C@@H]2CCN(CCc3ccccc3)C[C@@H]21 | 3.6 |
| c1ccc([C@@H]2CN(Cc3ccncc3)C[C@H]2c2cc[nH]n2)cc1 | -0.189 |
| Cc1nc[nH]c1CN1CCc2nc3scc(C)c3c(=O)n2CC1 | -35.7 |
| N#Cc1ccc(C(=O)N2CC[C@H]3[C@H]2CCN3CC2CC2)cc1 | -9.87 |
| COCC(=O)N1CCC2(CCN(Cc3cccnc3)C2)CC1 | -2.42 |
| CC1c2ncc(CN3CCN(C)CC3)n2CCN1Cc1ccsc1 (stereo not given) | 6.58 |
| O=C(NCc1cc(=O)n2c(n1)CN(CC1CCOC1)CCC2)C1CC1 (stereo not given) | -11.2 |
| CCN1CCOCC2(CCCN(C(=O)c3ccncc3F)C2)C1 (stereo not given) | -3.16 |
| c1ccc(CN2CCO[C@H]3[C@H](OCCN4CCCC4)CC[C@@H]32)nc1 | -1.5 |
